Experimental findings from ChEMBL document CHEMBL1126327, “Synthesis and antihypertensive activity of 3-[(substituted-carbonyl)amino]-2H-1-benzopyrans” (1992) are described below.

What all share (assay type): functional
In test [1] the test system is Rattus norvegicus. The experiment in a line: Compound was evaluated for oral antihypertensive activity in spontaneously hypertensive rats at a dose of 0.1 mg/kg (po). In outline:
(§1)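 Conscious spontaneously hypertensive rats (Okamoto-derived, 14-24 weeks old; systolic pressure >180 mmHg counted as hypertensive) dosed by oral needle into the esophagus as a solution or suspension in 1% w/v methylcellulose. Systolic pressure was taken by tail-cuff, each reading the mean of at least five recordings, before dosing and at intervals up to 6 h. The maximum fall was recorded.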

Test [2] concerns Rattus norvegicus. Briefly: Oral antihypertensive activity in spontaneously hypertensive rats at a dose of 0.3 mg/kg (po). An outline of the steps: as §1
The test system of test [3] is Rattus norvegicus. Briefly: Compound was evaluated for oral antihypertensive activity in spontaneously hypertensive rats at a dose of 1.0 mg/kg (po). An outline of the steps: as §1
The subject of test [4] is Rattus norvegicus. The experiment in a line: Oral antihypertensive activity in spontaneously hypertensive rats at a dose of 10 mg/kg (po). An outline of the steps:
as §1

Test [5] deals with Rattus norvegicus. Briefly: Oral antihypertensive activity in spontaneously hypertensive rats at a dose of 3 mg/kg (po). An outline of the steps: as §1
Test [6] has as its system Rattus norvegicus. The experiment in a line: Oral antihypertensive activity in spontaneously hypertensive rats at a dose of 1 mg/kg (po). In outline: as §1
The test system of test [7] is Rattus norvegicus. The experiment in a line: Compound was evaluated for oral antihypertensive activity in spontaneously hypertensive rats at a dose of 1 mg/Kg (po). In outline:
as §1

Test [8] concerns Rattus norvegicus. Briefly: Compound was evaluated for oral antihypertensive activity in spontaneously hypertensive rats at a dose of 10 mg/Kg (po). In outline:
as §1

The test system of test [9] is Rattus norvegicus. The experiment in a line: Compound was evaluated for oral antihypertensive activity in spontaneously hypertensive rats at a dose of 3 mg/Kg (po). In outline: as §1

Consider `CC(C)(C)NC(=O)N[C@@H]1C(O)c2cc(C#N)ccc2OC1(C)C` (some centres not stated), for which the entries for the “Max fall in blood pressure” value in test [1], in test [2] and in [3] were -19%, -40% and -63%, respectively.
Consider `CC1(C)Oc2ccc(C#N)cc2C(O)[C@H]1N1CCCCC1=O` (some centres not stated), for which the figures for the “Max fall in blood pressure” value in test [4] and in [5] were -16% and -20%, respectively.
In the case of `CC1(C)Oc2ccc(C#N)cc2C(O)[C@H]1NC(=O)NC1CCCCC1` (some centres not stated), the “Max fall in blood pressure” value in test [5] is -14%.
In the case of `CC1(C)Oc2ccc(C#N)cc2C(O)[C@H]1NC(=O)c1ccccn1` (some centres not stated), the entries for the “Max fall in blood pressure” value in test [6] and in [5] were -18% and -15%, respectively.
In the case of `COC1c2cc(C#N)ccc2OC(C)(C)[C@@H]1NC(=O)OC(C)(C)C` (some centres not stated), the “Max fall in blood pressure” value in [5] was -39%.
As for `CC(C)NC(=O)N[C@@H]1C(O)c2cc(C#N)ccc2OC1(C)C` (some centres not stated), the “Max fall in blood pressure” value in test [2] is listed as -22%; in test [6], -26%.
With `CC1(C)Oc2ccc(C#N)cc2C(O)[C@H]1NC(=O)C1CCCCC1` (some centres not stated), the “Max fall in blood pressure” value was -11% in test [6] and -9% in test [5].
For the molecule `CCNC(=O)N[C@@H]1C(O)c2cc(C#N)ccc2OC1(C)C` (some centres not stated), the results for the “Max fall in blood pressure” value in test [6] and in test [5] were -13% and -18%, respectively.
For the molecule `CNC(=O)N[C@@H]1C(O)c2cc(C#N)ccc2OC1(C)C` (some centres not stated), the figures for the “Max fall in blood pressure” value in test [4] and in test [5] were -24% and -8%, respectively.
Consider `CN(C)C(=O)N[C@@H]1C(O)c2cc(C#N)ccc2OC1(C)C` (some centres not stated), for which the “Max fall in blood pressure” value in test [5] is on record as -27%.
Turning to `CC(C)(C)CC(=O)N[C@@H]1C(O)c2cc(C#N)ccc2OC1(C)C` (some centres not stated), the “Max fall in blood pressure” value in [6] is on record as -9%; in test [5], -27%.
Taken in the same sequence, the figures for `CC1(C)Oc2ccc(C#N)cc2C(O)[C@H]1NC(=O)c1ccc(F)c(F)c1` (some centres not stated) were -6% and -37%.
Turning to `CC(C)/N=C(\S)N[C@@H]1C(O)c2cc(C#N)ccc2OC1(C)C` (some centres not stated), the “Max fall in blood pressure” value in [2] was -49%.
Take `CC(C)(C)OC(=O)N[C@@H]1C(O)c2cc(C#N)ccc2OC1(C)C` (some centres not stated): the “Max fall in blood pressure” value was -14% in [7], -49% in [8] and -30% in test [9].
`CC(C)(C)NC(=O)N[C@@H]1C(O)c2cc(C(F)(F)F)ccc2OC1(C)C` (some centres not stated): the “Max fall in blood pressure” value in test [6] was -31%.
As to `CC(C)(C)C(=O)N[C@@H]1C(O)c2cc(C#N)ccc2OC1(C)C` (some centres not stated), the “Max fall in blood pressure” value in test [2] is given as -30%; in test [6] it was -36%.
In the case of `CCCNC(=O)N[C@@H]1C(O)c2cc(C#N)ccc2OC1(C)C` (some centres not stated), the “Max fall in blood pressure” value in [6] is recorded as -10%; in test [5], -32%.
`CC1(C)Oc2ccc(C#N)cc2C(O)[C@H]1NC(=O)c1ccc(F)cc1` (some centres not stated): the “Max fall in blood pressure” value is -22% in test [6] and -42% in test [5].
For the molecule `CC(C)(C)OC(=O)N[C@@H]1Cc2cc(C#N)ccc2OC1(C)C`, the “Max fall in blood pressure” value in [4] is listed as -30%; in test [5] it was -26%.
Turning to `CC1(C)Oc2ccc(C#N)cc2C(O)[C@H]1NC(=O)c1ccccc1` (some centres not stated), the “Max fall in blood pressure” value in test [5] is -20%.
As for `CC(C)(C)OC(=O)N[C@@H]1C(N)c2cc(C#N)ccc2OC1(C)C` (some centres not stated), the “Max fall in blood pressure” value in [4] is recorded as -25%.
For `CC(C)(C)NC(=O)N[C@@H]1Cc2cc(C#N)ccc2OC1(C)C`, in test [2], the “Max fall in blood pressure” value was -27%.
As for `CC(C)C(=O)N[C@@H]1C(O)c2cc(C#N)ccc2OC1(C)C` (some centres not stated), the “Max fall in blood pressure” value in [1] was -22%; in test [2], -39%.
Take `CC(=O)N[C@@H]1C(O)c2cc(C#N)ccc2OC1(C)C` (some centres not stated): the results for the “Max fall in blood pressure” value in [4] and in test [5] were -32% and -14%, respectively.
Consider `CC(C)(C)NC(=O)N[C@@H]1C(O)c2cc(Cl)ccc2OC1(C)C` (some centres not stated), for which the “Max fall in blood pressure” value in test [2] is given as -16%; in test [5], -34%.
For `CC1(C)Oc2ccc(C#N)cc2C(N2CCCC2=O)C1O` (configuration not stated) [CROMAKALIM], the “Max fall in blood pressure” value is reported as -13% in test [1], -39% in test [2] and -47% in test [6].
